Data reported in ChEMBL document CHEMBL4371088, “Analysis of chain length, substitution patterns, and unsaturation of AM-404 derivatives as 20S proteasome stimulators” (Bioorg Med Chem Lett, 2019).

Columns and labels:
20S proteasome = assay: Stimulation of human 20S proteasome using 11 amino acid FRET peptide as substrate measured every 2 mins over 1 hr by FRET assay; assay type: protein-complex assay
Outline: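 Purified human 20S core particle is incubated with an 11-residue reporter peptide carrying a FRET pair, with or without stimulator. The peptide hydrolysis rate is calculated and expressed as percent increase over the basal (unstimulated) rate. EC50 comes from concentration-response curves.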

[1] = molecular target: 20S proteasome (Homo sapiens) (UniProt P49721+P20618+P28074+P28062+P28065+P28072+P25786+P25787+P25788+P25789+P28066+P60900+O14818+Q8TAA3+P40306+A5LHX3+P49720+P28070+Q99436); assay: Stimulation of human 20S proteasome at EC50 using 11 amino acid FRET peptide as substrate measured every 2 mins over 1 hr by FRET assay relative to control; assay type: protein-complex assay
Outline: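 Purified human 20S core particle incubated with an 11-residue reporter peptide carrying a FRET pair. Hydrolysis rate of the peptide is calculated with and without stimulator and expressed as percent increase over basal hydrolysis.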

HEK-293T [2] = assay: Cytotoxicity against HEK293T cells up to 50 uM after 16 hrs by Celltiter-Glo luminescence assay; assay type: cell-based; conditions: human
Outline: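 HEK-293T cells exposed for 16 hrs to varying concentrations of stimulator before toxicity was assessed.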

HEK-293T [3] = assay: Cytotoxicity against HEK293T cells at 25 to 50 uM after 24 hrs by LDH assay; conditions: human
[4] = Solubility of the compound in DMSO; assay type: physicochemical

SMILES | EC50 (20S proteasome) | Activity [1] | Activity (HEK-293T [2]) | Activity (HEK-293T [3]) | solubility [4]
CCCCC/C=C\C/C=C\C/C=C\C/C=C\CCCC(=O)Nc1ccc(O)cc1 | 28 µM | 1000% | Toxic | Non-Toxic | –
CCCCCCCC/C=C\CCCCCCCC(=O)Nc1ccc(O)cc1 | 35 µM | 400% | Non-Toxic | Non-Toxic | –
CCCCCCCC/C=C\CCCCC/C=C/C(=O)O | – | – | – | – | Insoluble
CCCCCCCC/C=C\CCCCC/C=C/C(=O)Nc1ccc(O)cc1 | 24 µM | 500% | Non-Toxic | Non-Toxic | –
CCCCCC/C=C\CCCCC/C=C/C(=O)O | – | – | – | – | Insoluble
